The values that follow come from article PMC9730744 (ACS Omega, 2022).

For series [1], the system named is rat synovial cells. The series is described as follows: LDH activity assay of synovial cells in vitro. The series is classed as cell-based. Conditions: for LDH activity ± SD: 1 μM, supernatant of rat synovial cells, 48 h; for LDH content in the supernatant / damage to synovial cells (in words): compared with the normal group. In short, it runs like this: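 Log-phase rat synovial cells (2 × 10⁴/well) were cultured 48 h at 37 °C, 5% CO₂. They then received test compound at graded concentrations, methotrexate, or DMSO vehicle for 48 h. Plates were centrifuged 10 min, and supernatant LDH was assayed with a kit. Activity (U/L) = [(OD sample − OD control)/([…] − OD blank)] × 0.2 mM × 1000. Three independent experiments, each in triplicate.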

A short description of series [2]: Acute toxicity test in mice. Conditions: both, mouse, in vivo, po. Put shortly: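 Single oral gavage of 0.4 mL test substance to SPF mice (18–22 g) after 1-week acclimatization at 22 ± 2 °C on a 12 h light/dark cycle. Mice were randomized into 10 groups, half male and half female, fasted 8 h before dosing and 2 h after. Mortality, death time and signs of poisoning were recorded over 14 days, and LD50 was taken as the acute toxicity measure.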

Series [3] has as its system rat synovial cells. Description: Morphology of rat synovial cells in vitro. The series is classed as cell-based. Conditions: 1 μM, 48 h, Figure 3. In short, it runs like this: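 Synovial cells at 70–80% confluence were detached with 0.25% trypsin and seeded at 5000 cells/well in 24-well plates. Groups received test compound (1 μM), methotrexate (1 μM) or DMSO, with an untreated normal group. After 48 h culture, morphology was examined by cell imaging analysis.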

For series [4], the system named is TLR4, MyD88, NF-κB, and IκB in rat synovial cells. The series is described as follows: TLR4/NF-κB signaling pathway protein expression in rat synovial cells. Format: cell-based. The note with it: 1 μM, LPS 1 μg·mL^–1, compared with the LPS group, p < 0.01. Put shortly: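 Synovial cells (5000/well) were cultured 24 h, stimulated with LPS (1 μg·mL⁻¹) for 24 h, then treated with test compound at 1 μM for 24 h. Cells were fixed in 4% fixative for 45 min, permeabilized with 0.25% Triton for 15 min and blocked with 5% BSA for 10 min. Rabbit anti-rat primaries (1:100 or 1:200) were applied overnight at 4 °C, then FITC goat anti-rabbit (1:400, 30 min, 37 °C) and DAPI (1:800). Read-out was mean fluorescence intensity.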

Series [5] concerns CFA-induced arthritis in rats. Description: Complete Freund's adjuvant induced arthritis in rats. Format: in vivo, rat. Conditions: for IL-6 content in serum after treatment / TNF-α content in serum after treatment: high dose (100 mg·kg^–1·d^–1) and low dose (50 mg·kg^–1·d^–1); for IL-6 content in serum after treatment: Figure 4c; for TNF-α content in serum after treatment: Figure 4d; for change of paw volume before and after treatment: oral. Put shortly:
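SPF adult rats (200 ± 20 g) were acclimatized 2 weeks at 22 ± 3 °C and 40–70% humidity. Arthritis was induced with 0.1 mL CFA injected 2 cm from the tail root; the normal group received saline. From day 14 after induction, rats were dosed orally at 50 or 100 mg·kg⁻¹·d⁻¹ daily for 14 days. Paw volume was measured by toe volume meter before induction and on dosing days 1 and 14.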

The subject of series [6] is TNF-α, IL-1β, and IL-6 in rat synovial cells. The series is described as follows: Inflammatory cytokines in the rat synovial cell supernatant. The series is classed as cell-based. Conditions: 1 μM, LPS 1 μg·mL^–1, compared with the LPS group, p < 0.01. Put shortly:
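After 24 h they were stimulated with LPS (1 μg·mL⁻¹) for 24 h, then treated with test compound or methotrexate at 1 μM for 24 h. Supernatant was centrifuged at 3000 rpm for 15 min, and TNF-α, IL-1β and IL-6 were measured by ELISA. Three independent experiments, each in triplicate.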

Series [7] concerns rat synovial cells. Conditions: read-out: IC50, growth of synovial cells; cited from earlier work.
[8] abbreviates: 50 mg·kg^–1·d^–1 for 14 days, Figure 4a.

Marks after values point to notes of the source that are not given here.

Consider `O=C1C=C2CC[C@@H](C(=O)O)CC2C(=O)C1` (stereo partly drawn) [Compound 21], for which, in the series with rat synovial cells [1], the “LDH activity ± SD” value turned out to be 297.79 ± 49.6 U/L and the “LDH content in the supernatant / damage to synovial cells (in words)” value (“LDH content in the supernatant / damage” below) is listed as “little damage to synovial cells”.
On to `CCOC(=O)[C@@H]1CCC2=CC(=O)CC(=O)C2C1` (stereo partly drawn) [Compound 23], for which the LD50 (usually the dose expected to kill half of the subjects tested) at 14 days in series [2] was determined as 2307 ± 7.37 mg/kg. In the series with rat synovial cells [1], the “LDH activity ± SD” value is 342.78 ± 22.74 ^c U/L and the “LDH content in the supernatant / damage” value is “little damage to synovial cells”. Also, the “morphology of rat synovial cells” value with rat synovial cells [3] is given as “significant concentration dependence on synovial cell injury”.
For the compound `O=C1C=C2CC[C@@H](C3CCC(=O)CC3)CC2C(=O)C1` (stereo partly drawn) [Compound 28, (7R)-7-(4-oxocyclohexyl)-6,7,8,8a-tetrahydronaphthalene-1, 3 (2H, 5H)-dione], in the series with rat synovial cells [1], the “LDH activity ± SD” value was 375.29 ± 17.87 ^c U/L and the “LDH content in the supernatant / damage” value is listed as “little damage to synovial cells”. The “morphology of rat synovial cells” value in the series on rat synovial cells [3] was “significant concentration dependence on synovial cell injury”.
Consider `O=C1C=C2CC[C@@H](O)CC2C(=O)C1` (stereo partly drawn) [Compound 32, (7R)-7-hydroxy-6,7,8,8a-tetrahydronaphthalene-1, 3 (2H, 5H)-dione], for which, in series [4], the “expression of MyD88” value is on record as “significantly downregulated”, the “expression of NF-κB” value is on record as “significantly downregulated”, the “expression of TLR4” value was “significantly downregulated” and the “expression of the IκB protein” value is on record as “significantly upregulated”. This compound also yielded an LD50 at 14 days in series [2] of 2658 ± 9.06 mg/kg. For the same compound, in series [5], the “IL-6 content in serum after treatment” value is on record as “basically at a low level” and the “TNF-α content in serum after treatment” value is on record as “decreased”. Besides, the “change of paw volume before and after treatment” value (“change” for short) in series [5] (setting [8]) was “little change”. In addition, in series [5] (100 mg·kg^–1·d^–1 for 14 days, Figure 4b), the “change” value was “hardly changed”. For the same compound, in the series on rat synovial cells [1], the “LDH activity ± SD” value is reported as 307.02 ± 30.86 ^c U/L and the “LDH content in the supernatant / damage” value is “little damage to synovial cells”. In addition, in series [6], the “content of IL-1β in the supernatant” value was “significantly decreased”, the “content of IL-6 in the supernatant” value was “significantly decreased” and the “content of TNF-α in the supernatant” value is listed as “significantly decreased”. Moreover, the “morphology of rat synovial cells” value with rat synovial cells [3] is recorded as “significant concentration dependence on synovial cell injury”.
As to `CC(=O)N[C@@H]1CCC2=CC(=O)CC(=O)C2C1` (stereo partly drawn) [Compound 33], in the series on rat synovial cells [1], the “LDH activity ± SD” value is recorded as 264.24 ± 27.71 U/L and the “LDH content in the supernatant / damage” value was “little damage to synovial cells”.
Turning to `O=C1C=C2CCC(F)(F)CC2C(=O)C1` (stereo not drawn) [Compound 36, 7,7-difluoro-6,7,8,8a-tetrahydronaphthalene-1,3 (2H, 5H)-dione], the LD50 at 14 days in series [2] was 2709 ± 8.63 mg/kg. Also, in the series on rat synovial cells [1], the “LDH activity ± SD” value is listed as 292.07 ± 31.56 U/L and the “LDH content in the supernatant / damage” value is listed as “little damage to synovial cells”. In addition, in the series with rat synovial cells [3], the “morphology of rat synovial cells” value is listed as “significant concentration dependence on synovial cell injury”.
For the compound `CC(C)[C@H]1CC[C@]2(C)C(=O)CCC(=O)C=C12` [Dysodensiol K], in the series on rat synovial cells [7], the half-maximal inhibitory concentration (IC50) (in general, the point on the concentration scale where inhibition reaches its midpoint) was 11.8 ± 0.23 µM.
For the compound `CN(Cc1cnc2nc(N)nc(N)c2n1)c1ccc(C(=O)N[C@@H](CCC(=O)O)C(=O)O)cc1` [methotrexate, reference compound], in series [4], the “expression of MyD88” value is given as “significantly downregulated”, the “expression of NF-κB” value is reported as “significantly downregulated”, the “expression of TLR4” value is reported as “significantly downregulated” and the “expression of the IκB protein” value is “significantly upregulated”. In addition, the LD50 at 14 days in series [2] was 1368 ± 5.34 mg/kg. Moreover, in series [5], the “IL-6 content in serum after treatment” value is reported as “basically at a low level” and the “TNF-α content in serum after treatment” value is recorded as “decreased”. The “change” value in series [5] (setting [8]) is “significant volume change”. In addition, in the series with rat synovial cells [1], the “LDH activity ± SD” value was 438.75 ± 11.50 ^c U/L and the “LDH content in the supernatant / damage” value was “significantly increased”. Moreover, in series [6], the “content of IL-1β in the supernatant” value was “significantly decreased”, the “content of IL-6 in the supernatant” value is on record as “significantly decreased” and the “content of TNF-α in the supernatant” value is “significantly decreased”. For the same compound, in the series with rat synovial cells [3], the “morphology of rat synovial cells” value was “significantly damaged”.
